Measured values pooled from the literature.
Lines come from different studies, so protocols differ. In brackets after ≈: the same amount, converted by molar mass.

CC(C=CC(O)=C1C(=O)CNC1=O)=CC(C)C1OC2(C)OC(C(O)C=C2C)C1C (centres unmarked) — MIC (Bacillus cereus; microbial growth): > 100 µM
COc1ccc(Cc2cc(C)cc(=O)n2O)cc1 — MIC80 (Cryptococcus gattii; microbial growth): 2.3 µM (≈ 0.564 µg/mL)
CC1=CC[C@H]2O[C@]1(C)O[C@H]([C@H](C)/C=C(C)/C=C/C(O)=C1/C(=O)CNC1=O)[C@H]2C — MIC (Bacillus cereus; microbial growth): 3.13 µM
COC[C@H](NC(=O)OCc1ccccc1)C(=O)N[C@@H](Cc1ccccc1)C(=O)N[C@@H](CC(C)C)C(=O)C(=O)Nc1ccccc1 — IC50 (RPMI-8226; cell growth or viability, MTS; 72 h): 437 nM
CCN1CCN(c2cc3c(cc2F)c(=O)c(C(=O)O)cn3C2CC2)CC1 — MIC (Salmonella enterica; microbial growth; CHOLERAESUIS; 20 h, pH 7): 0.0625 µg/mL
CC1=NN(CNC(=O)c2ccccc2)C(=O)C1=NNn1c(-c2ccccc2)nc2ccccc2c1=O — MIC (Salmonella enterica; microbial growth, broth dilution; PARATYPHI; 24 h): 51.9 µM
Cc1cc(Cc2ccc(Cl)cc2)n(O)c(=O)c1 — MIC80 (Cryptococcus gattii; microbial growth): 3 µM (≈ 0.749 µg/mL)
CCCCCCCCCCCC(=O)OC[C@H]1O[C@@H](n2cc(C)c(=O)[nH]c2=O)C[C@@H]1O — MBC (Bacillus cereus; microbial killing, broth dilution): 8 µg/mL (≈ 18.8 µM)
Cc1cc(NS(=O)(=O)c2ccc(N)cc2)no1 — MIC (Salmonella enterica; microbial growth; CHOLERAESUIS; 20 h, pH 7.2): 2050 µg/mL
COc1ccc(C[C@H](NC(=O)[C@H](C)NC(=O)CN2CCOCC2)C(=O)N[C@@H](Cc2ccccc2)C(=O)[C@@]2(C)CO2)cc1 — IC50 (RPMI-8226; cell growth or viability, MTS; 72 h): 213 nM
O=C1NN=C(N=Cc2ccc(O)c(O)c2)C1=NNn1c(-c2ccccc2)nc2ccccc2c1=O — MIC (Salmonella enterica; microbial growth, broth dilution; PARATYPHI; 24 h): 53.5 µM
O=c1cccc(C2CCCCC2)n1O — MIC80 (Cryptococcus gattii; microbial growth): 1.7 µM (≈ 0.329 µg/mL)
CO/N=C(\C(=O)N[C@@H]1C(=O)N2C(C(=O)O)=C(CSc3nc(=O)c(=O)[nH]n3C)CS[C@H]12)c1csc(N)n1 — MIC (Salmonella enterica; microbial growth; CHOLERAESUIS; 20 h, pH 7.2): 0.0625 µg/mL
C[C@H]1O[C@@H](O[C@H]2[C@@H](O)C[C@H](O[C@H]3[C@@H](O)C[C@H](O[C@H]4CC[C@@]5(C)[C@H](CC[C@@H]6[C@@H]5C[C@@H](O)[C@]5(C)[C@@H](C7=CC(=O)OC7)CC[C@]65O)C4)O[C@@H]3C)O[C@@H]2C)C[C@H](O)[C@@H]1O — IC50 (ReNcell VM; cell growth or viability; 24 h): ~560 nM
COc1cc(Cc2cnc(N)nc2N)cc(OC)c1OC — MBC (Shigella dysenteriae; microbial killing, broth dilution; 48 h): 32 µg/mL (≈ 110 µM)
CC(C)C[C@H](NC(=O)[C@H](Cc1c[nH]c2ccccc12)NC(=O)[C@H](C)NC(=O)OCc1ccccc1)C(=O)C(=O)Nc1ccccc1 — IC50 (RPMI-8226; cell growth or viability, MTS; 72 h): 760 nM
O=c1c(O)c(-c2ccc(O)c(O)c2)oc2cc(O)cc(O)c12 — IC50 (Salmonella enterica; microbial growth; TYPHI): 80100 nM
O=c1[nH]cc(F)c(=O)[nH]1 — MBC (Shigella dysenteriae; microbial killing, broth dilution; 48 h): 8 µg/mL (≈ 61.5 µM)
CCCCCCCCCCCC(=O)OC[C@H]1O[C@@H](n2cc(C)c(=O)[nH]c2=O)C[C@@H]1OC(=O)c1ccc(C(C)(C)C)cc1 — MIC (Bacillus cereus; microbial growth, broth dilution): 2 µg/mL
CCC1(c2ccc(N)cc2)CCC(=O)NC1=O (centres unmarked) — IC50 (OVCAR-3; cell growth or viability, CCK-8; 48 h): > 50000 nM
Cc1cc(C2CCCCC2)n(O)c(=O)c1 — MIC80 (Cryptococcus gattii; microbial growth): 2.3 µM (≈ 0.477 µg/mL)
O=C(N[C@H](CO)[C@H](O)c1ccc([N+](=O)[O-])cc1)C(Cl)Cl — MIC (Salmonella enterica; microbial growth; CHOLERAESUIS; 20 h, pH 7.2): 4 µg/mL
CC1=CC(=O)[C@H]2O[C@]1(C)O[C@H]([C@H](C)/C=C(C)/C=C/C(O)=C1/C(=O)CNC1=O)[C@H]2C — MIC (Bacillus cereus; microbial growth): 25 µM
